SR-BI DiI inh – blocks mouse SR-BI lipid uptake from DiI-HDL | Q61009 | ldlA[mSR-BI] CHO cells, DiI-HDL uptake fluorescence, 3 h | inhibition, % at 12.5 µM | actives 0.96% (n = 320,000);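 active = mean replicate inhibition of at least 70% and a set share of replicates each scoring 70 or more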;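 also: 0% = median of neutral control wells and 100% = median of positive control wells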
Rin1 Abl inh – human Rin1-Abl interaction inhibition; P00519+Q13671; TR-FRET Rin1/Abl binding, biochemical; inhibition, % at 7.35 µM; actives 0.4% (n = 360,000); AID 588664; in the data active = inhibition above about 5%, passing the limit was not always enough
GRK2 inh – human GRK2 inhibition via aptamer displacement; P25098; bead flow cytometry, FAM-aptamer displacement from GRK2; inhibition of aptamer binding, % at 10 µM; actives 0.59% (n = 330,000); AID 488847;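 active = inhibition of aptamer binding above 40%, roughly 3 SD of noise, on plates passing a quality check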;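 also: median bead fluorescence of bound FAM aptamer so fluorescent compounds give negative values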
SR-BI DiI-HDL act – SR-BI HDL lipid transfer activation; AID 504775; CHO ldlA[mSR-BI] cells, DiI-HDL uptake fluorescence, 3 h; 100 = double the neutral-control signal; actives 0.096% (n = 320,000); activation, % at 12.5 µM;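 active = mean replicate activation of at least 60% and every replicate at or above 60%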;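 also: 0% = median plate neutral-control signal and 100% = twice that signal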
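Material – SR-BI-overexpressing, LDLR-lacking CHO cells · Medium – BSA-supplemented, HEPES-buffered Ham's F12, pH 7.4 · Doses – single concentration · Times – compound with DiI-HDL co-incubation, 3 h at 37 °C · Measured by – bottom-read fluorescence, 550/595 nm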
GRK2 inh confirm – confirmation of human GRK2 inhibitors displacing RNA aptamer. aptamer displacement, % at 10 µM. shares compounds with GRK2 inh. actives 4% (n = 2,000). AID 504451. bead-bound GRK2, FAM-aptamer displacement, flow cytometry;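 active = aptamer displacement above 40%, near three times the noise of non-fluorescent compounds, on plates passing quality checks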;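 also: negative values mostly reflect intrinsic compound fluorescence rather than true enhancement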
FAM quench CP1 – quenches fluorescent RNA aptamer, GRK2 hit artifact; AID 504580; Carboxyfluorescein RNA aptamer on beads, flow cytometry quenching; hits give low values; shares compounds with GRK2 inh; fluorescence response (% of DMSO), % at 10 µM; 2,000 tested, under 10 active;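 active = compounds that quench the bead-bound fluorescent RNA probe, cutting fluorescence to under half of the solvent control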;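 also: counterscreen run without GRK2 so only probe quenching by compound is measured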
GRK2 confirm 2 – human GRK2 inhibition confirmation, cherry pick 2; shares compounds with GRK2 inh; 360 tested, under 10 active; inhibition of aptamer binding, % at 10 µM; bead-bound GRK2, FAM-aptamer displacement, flow cytometry;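 active = inhibition of aptamer binding above 40%, about triple the noise seen with nonglowing compounds, on plates passing quality control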;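 also: negative values mostly come from compounds that fluoresce themselves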
FAM quench CP2 – counter-screen for GRK2 binding hits: quenchers of fluorescent RNA aptamer; shares compounds with GRK2 inh; carboxyfluorescein RNA aptamer beads, flow cytometry quenching; hits give low values; fluorescence response vs DMSO, % at 10 µM; 360 tested, under 10 active;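 active = response vs DMSO under 50%, meaning signal dropped by over half, treated as fluorescence quencher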;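 also: labelled aptamer on streptavidin beads without GRK2 as a quench counter-screen; 100% = bead fluorescence of DMSO wells and lower means quenching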
An asterisk follows results filed as active; / = not tested or not shown. An excerpt weighted towards active compounds, which were near 1.9% of everything screened.

SMILES	SR-BI DiI inh	Rin1 Abl inh	GRK2 inh	SR-BI DiI-HDL act	GRK2 inh confirm	FAM quench CP1	others
N=C1/C(=C/c2ccc(Br)o2)C(=O)N=C2SC(CC(=O)N3CCCC3)=NN12	/	2.3	7.0	/	/	/
COC(=O)C1CC(=O)N(c2ccc(C)cc2)C1 (stereo not drawn)	-10.4	3.6	94.0*	10.4	1.4	98.0
CCOC(=O)Cc1nnc(Nc2cccc(C)c2)c2ccccc12	40.2	-0.3	92.0*	-40.2	11.0	132.7
O=c1[nH]cnc2c1ncn2C1CCC(CO)O1 (stereo not drawn)	/	0.3	/	/	/	/
Cc1ccc(NC(=O)CC(C)S(=O)(=O)c2ccc3c(c2)NC(=O)CO3)c(Cl)c1 (stereo not drawn)	-9.0	1.6	0.0	9.0	/	/	GRK2 confirm 2=-39.8;FAM quench CP2=102.0
O=C(NCC1CCCCC1)c1ccc2nc([C@@H]3O[C@H](CO)[C@@H](O)[C@H]3O)[nH]c2c1	/	-1.0	/	/	/	/
CCN(CC(=O)Nc1c(F)cccc1F)C(=O)c1ccc2ccccc2n1	0.7	-0.1	0.0	-0.7	/	/
O=C(c1ccc(CSc2nc3ccncc3[nH]2)cc1)N1CCCCCC1	/	1.4	68.0*	/	-0.3	94.0
CCOC(=O)c1c(C)[nH]c(C(=O)COC(=O)COc2ccc(OC)cc2)c1C	-6.2	-26.9	70.0*	6.2	2.3	95.7
O=C(Nc1ccc2c(c1)OCO2)c1cc(C2CCCCN2S(=O)(=O)c2cccs2)on1 (stereo not drawn)	/	-0.8	/	/	/	/
Cc1ccccc1-n1ccnc1SCC(=O)NCC1CCCO1 (stereo not drawn)	-16.1	-1.5	0.0	16.1	/	/
Cc1ccc(C)c(NC(=O)C2(C)CCCN2C(=O)C(C)C)c1 (stereo not drawn)	/	1.8	/	/	/	/
O=C(Cn1cc([N+](=O)[O-])cn1)Nc1ccccn1	-22.5	0.2	60.0*	22.5	-1.3	96.4
Cc1cccc(CN2CCN(Cc3ccc4nonc4c3)CC2CCO)n1 (stereo not drawn)	/	-3.7	41.0*	/	-14.2	100.6
COc1ccc(C(=O)Nc2ccc(N3CCOCC3)cc2)cc1S(=O)(=O)N1CCCC1	64.0	-2.3	/	-64.0	/	/
CNc1snc(C)c1C(=O)OCC(=O)c1ccc(Cl)cc1	13.8	-0.9	51.0*	-13.8	6.3	91.0
Cc1ccc(SC[C@H](Cc2ccccc2)N2CC[C@@H](NC(=O)OCc3ccccc3)CCC2=O)cc1	/	/	0.0	/	/	/
CCC/C=C/c1ccc(CN2C(C(C)C)C(=O)N(Cc3cn(Cc4ccco4)nn3)CCS2(=O)=O)cc1 (stereo not drawn)	/	0.8	/	/	/	/
Cc1ccc(C2CC(=O)Nc3cc4c(cc32)OCCO4)s1 (stereo not drawn)	9.0	-0.2	6.0	-9.0	-2.1	101.0
CC(=O)Nc1cccc(Nc2nc(-c3ccccc3)nc3ccccc23)c1	57.4	1.1	2.0	-57.4	/	/
COc1ccc(S(=O)(=O)CCC(=O)N(C)c2ccc(OC)cc2OC)cc1	-15.7	-1.2	2.0	15.7	/	/	GRK2 confirm 2=17.0;FAM quench CP2=101.0
CCN1C(=O)CC(C(C)C)N(C2CCCC2)c2nc(Nc3ccc(C(=O)NC4CCN(C)CC4)cc3OC)ncc21 (stereo not drawn)	-7.5	-0.1	/	7.5	/	/
COc1ccccc1CNC(=O)Nc1nc(C(N)CCc2ccccc2)cs1 (stereo not drawn)	/	-5.5	/	/	/	/
Cc1ccc(-c2nn(-c3ccccc3)cc2C2CC(c3ccccc3)=NN2C(=O)CCC(=O)O)cc1 (stereo not drawn)	14.9	-2.9	1.0	-14.9	/	/
Cc1ccc(NC(=O)CN2C(=O)S/C(=C\c3cccn3-c3cccc(C(=O)O)c3)C2=O)cc1C	5.3	0.7	3.0	-5.3	/	/
SMILES	SR-BI DiI inh	Rin1 Abl inh	GRK2 inh	SR-BI DiI-HDL act	GRK2 inh confirm	FAM quench CP1	others
COc1cc(-c2ccc3c(=O)c4ccccc4sc3c2)cc(OC)c1OC	4.1	4.3	100.0*	-11.7	/	/	GRK2 confirm 2=-10.8;FAM quench CP2=99.0
COC(=O)c1c(C(=O)OC)c2c(-c3ccccc3)cc3cccc1n32	/	0.3	/	/	/	/
CN(CCOc1ccccc1)C(=O)CCc1nc2sc3c(c2c(=O)[nH]1)CCCC3	-7.4	-1.5	0.0	7.4	0.1	97.4
CC1(c2ccc3ccccc3c2)NC(=O)N(CC(=O)N2CCN(c3ccccc3O)CC2)C1=O (stereo not drawn)	8.2	2.0	3.0	-8.2	3.5	105.1
COc1ccc2[nH]c3c(=O)n(/N=C/c4ccc(OC)c(CN5CCCC5)c4)c(C)nc3c2c1	7.8	-0.8	59.0*	-7.8	-43.2	101.0
CCN(CC)c1ccc(NC(=O)c2nc3nc(C)cc(C(F)F)n3n2)cc1	46.7	-2.2	48.0*	-46.7	-0.1	93.0
N=C1/C(=C/c2ccco2)C(=O)N=C2SC(CC(=O)N3CCCC3)=NN12	-23.3	-0.1	46.0*	23.3	14.1	95.7
CCCCCn1c(=S)[nH]c2ncccc2c1=O	7.8	-0.1	2.0	-7.8	/	/
CC1(Oc2ccccc2)CCN(Cc2csc3ccccc23)C1 (stereo not drawn)	/	-3.9	/	/	/	/
O=C(NN=C(Cc1ccccc1)Cc1ccccc1)c1ccccc1F	9.8	2.0	86.0*	-9.8	1.1	100.7
COc1ccc([N+](=O)[O-])cc1NC(=O)CS(=O)(=O)c1ccc(C)cc1	29.3	-0.4	1.0	-29.3	/	/
Nc1cc2c(cc1O)CCCC2	34.1	3.1	0.0	-34.1	/	/
Nc1nc(N(Cc2ccccc2)Cc2ccccc2)nc(C(F)(F)F)n1	-5.0	0.0	43.0*	5.0	/	/	GRK2 confirm 2=-5.8;FAM quench CP2=100.0
NC(=O)c1sc2nc3c(cc2c1N)CCCCCC3	8.6	-2.4	75.0*	-8.6	9.2	95.6
S=C(NCC1CCCO1)NC1CC1 (stereo not drawn)	-33.4	0.8	87.0*	33.4	3.4	101.0
O=C(NCCc1ccccc1)c1oc2ccccc2c1COc1ccccc1	26.0	-1.2	69.0*	-26.0	-3.7	97.9
C=CCOC(=O)C1=C(C)NC(SCC(N)=O)=C(C#N)C1c1cccs1 (stereo not drawn)	-7.8	-3.2	1.0	7.8	/	/
CCCCc1nnc(NC(=O)CN(C)S(=O)(=O)c2ccc(C)cc2)s1	-12.0	-0.1	0.0	12.0	/	/
O=C(CCc1nc2sc3c(c2c(=O)[nH]1)CCCC3)NCCOc1ccccc1	-30.2	-2.2	0.0	30.2	/	/
CCCCCCn1c(CN2CCCCC2CC)nc2c1c(=O)n(C)c(=O)n2C (stereo not drawn)	-21.2	-4.8	3.0	21.2	-17.1	91.4

Assay outcomes: PubChem BioAssay, several laboratories
